Bioassay records as filed in PubChem.
The full list was thinned out, with hits kept by preference.
Insulin prom act = TRM-6 insulin promoter activation; activation, % at 2 µM; AID 1296; TRM-6 cells (human fetal islet line), insulin promoter eGFP reporter, imaging; plate-scaled: unstimulated 0, stimulated control 100; 130,000 compounds, 0.81% hits;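 active = activation at 2 µM above a set limit, confirmed on inspection of the cell images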;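 also: share of cells whose green reporter signal exceeds an intensity cutoff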
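Assay system: TRM-6 human fetal islet cells, insulin promoter–eGFP reporter; Also added: 0.75 µM tamoxifen as reporter inducer; Schedule: 15 h tamoxifen pre-treatment, 48 h compound treatment at 37 °C; Signal: fixed-cell fluorescence microscopy, eGFP plus Hoechst; Read-out: percent activation from GFP-positive cell fraction; Control set: stimulated and unstimulated wells.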
An asterisk follows results filed as active.

SMILES | Insulin prom act
Cc1cccc2cc(CN(Cc3ccccc3)C(=O)N3CCOCC3)c3nnnn3c12 | 148
CCCSc1nnc(CN2CCOCC2)n1C | 419*
COc1ccc(-c2[nH]ncc2C=O)cc1 | -60
CC(=O)Nc1c(C(=O)c2ccccc2)oc2ccccc12 | -71
S=C(NCc1ccccc1)N1CCn2cccc2C1c1cccnc1 (configuration not stated) | 124*
Cc1ccc(CS(=O)(=O)CCC(=O)NCCC2=CCCCC2)cc1 | 0
CCCCNC(=O)C1CC(c2ccccc2[N+](=O)[O-])=NO1 (configuration not stated) | 161*
c1cc2c3c(cccc3c1)C(N1CCN(C3=Nc4cccc5cccc3c45)CC1)=N2 | -7
C=CCN1C(=O)c2cccc3c(N4CCCCC4)ccc(c23)C1=O | 669*
O=C(CCCn1c(=O)[nH]c2cc(Cl)ccc2c1=O)NCCCN1CCCC1 | -8
Cc1ccc2nc(SC(C)C(=O)Nc3cccc([N+](=O)[O-])c3)[nH]c2c1 (configuration not stated) | 0
Nc1nc(CN2CCN(c3ccccn3)CC2)nc(Nc2ccc(Cl)cc2)n1 | 0
O=C(CNS(=O)(=O)c1ccc(Br)cc1)N1CCN(c2ccc(F)cc2)CC1 | 354
CC1CCN(S(=O)(=O)c2ccc(C(=O)Nc3nnc(-c4ccccn4)o3)cc2)CC1 | 136
CCc1ccc(NC(=S)NCC2CCCN2CC)cc1 (configuration not stated) | 6
Cc1c(NC(=O)C(C)OC(=O)CCC2CCCC2)c(=O)n(-c2ccccc2)n1C (configuration not stated) | 8
CCOC(Cn1cc(C)c(=O)[nH]c1=O)OCC | 8
CCSc1nc2ccccc2c(=O)n1OCC(=O)OC | 0
Nc1ccc2nc(SCc3cccc(F)c3)sc2c1 | -78
CC(C)CC(=O)n1sc(NC(=O)c2ccccc2)nc1=O | 7
Nc1c(C(O)(C(F)(F)F)C(F)(F)F)ccc2ccccc12 | -70
Cc1ccccc1NC(=O)c1cccc2nc3ccccc3nc12 | 233*
O=C(Nc1cc2c(oc1=O)CCCC2=O)c1cccc(Cl)c1 | -7
O=C(CSc1nc2ccccc2o1)Nc1ccc(N2CCOCC2)cc1 | 0
COc1ccc(C(=O)O/N=C(\N)c2ccncc2)cc1OC | -7
SMILES | Insulin prom act
CCC1=Nc2cc(C(=O)O)ccc2Sc2ccccc21 | -2
CCOc1ccc(-c2nnn(CC(=O)N3CCCC3)n2)cc1OCC | -83
Cc1cc(C)c(NC(=O)C2CCCN2C(=O)NC2CCCCC2)c(C)c1 (configuration not stated) | 10
Cc1ccc(C(=O)NCCSC(C)(C)C)cc1[N+](=O)[O-] | -8
CCCCNC(=O)CNC(=S)N(Cc1cc(OC)c(OC)c(OC)c1)C1CCCC1 | 4
COc1ccc(N(C(=O)CCl)C(C)(C(=O)Nc2c(C)cccc2C)c2ccccn2)cc1 (configuration not stated) | -70
CC1(C)CC(=O)C2=C(C1)N(Cc1ccco1)C(=O)C2(O)C(F)(F)F (configuration not stated) | 7
COc1ccc(COn2c(=O)c(C)[n+]([O-])c3ccccc32)cc1OC | 86*
Cn1cc(/C=C2/SC(=O)N(CC(=O)Nc3ccc4c(c3)OCO4)C2=O)c2ccccc21 | 4
O=c1c2c(-c3ccc([N+](=O)[O-])cc3)csc2nc2n1CCC2 | 481*
COc1ccc(S(=O)(=O)CC2(O)CCN(C(=O)C(C)(C)C)CC2)cc1 | 0
COc1ccc([N+](=O)[O-])cc1NC(=O)COC(=O)C=C(C)C | 0
COc1ccc(C2CC(=O)C=C(NCCC(C)C)C2)cc1 (configuration not stated) | 0
CCC(C)(C)n1nnnc1C(c1ccc(C)cc1)N(Cc1ccco1)Cc1cccs1 (configuration not stated) | -4
CCc1ccc(NC(=S)N2CCN(c3cccc(C(F)(F)F)c3)CC2)cc1 | 0
COc1ccc(CCNc2cc(=O)[nH]c(N)n2)cc1 | 615*
CSc1nc(C)cc(OCCNS(=O)(=O)c2ccc(C)cc2)n1 | 287
NC(=O)c1ccccc1NS(=O)(=O)c1ccccc1 | 0
N#CCCCCN1c2cccc3cccc(c23)S1(=O)=O | -6
COc1cc(NC(=O)c2ccc3c(c2)OCO3)c2ncccc2c1 | 412*
CC12CCC(C(=O)N3CCc4ccccc43)(CC1=O)C2(C)C (configuration not stated) | 514*
CC1=C(C(=O)Nc2cccnc2)C(c2cccnc2)n2ncnc2N1 (configuration not stated) | -7
CCOC(=O)C(CC)Sc1ncnc2nc[nH]c12 (configuration not stated) | -3
CC1(C(=O)NC(=S)N(CCC#N)Cc2cccnc2)CC1(Cl)Cl (configuration not stated) | -4
CCN1C(=O)CC(N2CCN(c3cccc(OC)c3)CC2)C1=O (configuration not stated) | 0
SMILES | Insulin prom act
COC(=O)CCC(=O)Nc1cc(S(=O)(=O)Nc2ccc(Cl)cc2)ccc1N1CCOCC1 | 103
Cc1cccc(NC(=S)NC2CC3CCCC(C2)N3CC(C)C)c1 (configuration not stated) | 176
CCOc1cc(CNCCCN2CCOCC2)cc(Br)c1OCc1ccccc1Cl | 114
Cc1ccc(N=Nc2ccc(O)c3ncccc23)cc1C | 279*
CCC(=O)N(Cc1ccco1)c1nc(-c2ccccc2)cs1 | 136*
CN(C)C(=O)Cn1c(SCC(=O)NC2CCCCC2)nc2ccccc21 | -5
Cn1c(SCC(=O)Nc2ccccc2F)nnc1-c1cc2ccccc2o1 | 9
CCC(C)(C)NC(=O)C(c1ccc(C)cc1)N(Cc1ccco1)C(=O)CCC(=O)Nc1nccs1 (configuration not stated) | -2
CCN(CC)S(=O)(=O)c1ccc(C(=O)Nc2ccc(Cc3ccncc3)cc2)cc1 | -7
O=C(Nc1ccncc1)C1(c2ccccc2)CCCC1 | 0
Cc1ccc(CN2CCN(C(=O)c3ccncc3)CC2)cc1 | -4
CC(C)(C)c1c(Cl)c(O)c(-c2ccccc2)c(=O)n1-c1ccccc1 | 6
O=C(NCCc1ccccc1)c1ccc(-c2ccccc2C(F)(F)F)o1 | 5
CN(C)S(=O)(=O)c1ccc(N2CCCC2)c(C(=O)NCC2CCCCC2)c1 | -71
O=C(NCC1CCCO1)C1CCCN1C(=O)Nc1ccc(Cl)c(Cl)c1 (configuration not stated) | 115
O=C(CN1C(=O)S/C(=C/c2ccc(N3CCOCC3)cc2)C1=O)N1CCOCC1 | -6
CC(C)(C)NC(=O)C(c1ccc(O)cc1)N(C(=O)CCC(=O)Nc1nccs1)c1ccc(F)cc1 (configuration not stated) | 7
CC1CCCC(n2c(=S)[nH]c3ccccc3c2=O)C1C (configuration not stated) | -7
Cc1cccc(N2C(=O)NC3(CCCCC3)C2=O)c1 | 78*
O=[N+]([O-])c1c(C(Cl)Cl)nn(-c2ccc(Cl)cc2)c1N1CCCCC1 | 6
COc1cccc(N=C(N)N)c1 | 7
CN1CCC(=NNC(=O)CN(c2ccc(Oc3ccccc3)cc2)S(C)(=O)=O)CC1 | 454*
Oc1ccc(-c2nccc(-c3cccs3)n2)cc1 | -4
CC(=O)N(C)C(c1ccc(N(C)C)cc1)c1nnnn1-c1c(C)cccc1C (configuration not stated) | -9
Nc1c(C(=O)Nc2ccc(S(=O)(=O)N3CCCC3)cc2)sc2nc3cc4c(cc3cc12)CCC4 | 182
CCOc1ccc(-n2c(Cc3cc(=O)[nH]c(=O)[nH]3)nnc2SCC(=O)Nc2nnc(C)s2)cc1 | 5
Cc1ccc(NS(=O)(=O)c2cccc(C(=O)Nc3cc(C)on3)c2)cc1 | 369*
CC1(C)NC(=O)N(CC(O)COc2ccccc2-c2ccccc2)C1=O (configuration not stated) | -7
